As usually defined, the IC50 is the concentration at which inhibition is half-maximal.

Activity calls are given as the source filed them. The rule behind the calls is not given here.

The values below come from ChEMBL document CHEMBL3576809, “Thiasporines A-C, thiazine and thiazole derivatives from a marine-derived Actinomycetospora chlora” (J Nat Prod, 2015).

Holding throughout (format): functional, cell-based
In test [1] the test system is HCC366. In words: Cytotoxicity against human HCC366 cells assessed as cell viability at 0.001 to 50 uM after 96 hrs by Cell Titer Glo assay. Summed up: (§1)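 Cells grown in RPMI/L-glutamine with 1000 U/mL penicillin, 1 mg/mL streptomycin and 5% FBS at 37 °C, 5% CO2, then plated in 384-well plates overnight. Compounds in DMSO were added at final 50 μM to 1 nM (0.5% DMSO final) for 96 h. CellTiter-Glo (1:2 in medium) was added, 10 min at room temperature, and luminescence normalized to DMSO-only wells.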
In general terms: Cellular ATP, detected with luciferase, serves as a proxy for viable cell number.

For test [2], the system named is HCC44. The test can be described thus: Cytotoxicity against human HCC44 cells assessed as cell viability at 0.001 to 50 uM after 96 hrs by Cell Titer Glo assay. Summed up:
as §1

The test system of test [3] is A549. In words: Cytotoxicity against human A549 cells assessed as cell viability at 0.001 to 50 uM after 96 hrs by Cell Titer Glo assay. A digest of the protocol: as §1
Test [4] concerns NCI-H2122. The test can be described thus: Cytotoxicity against human NCI-H2122 cells assessed as cell viability at 0.001 to 50 uM after 96 hrs by Cell Titer Glo assay. Summed up:
as §1

Test [5] concerns A549. In words: Cytotoxicity against human A549 cells assessed as cell viability up to 24 uM after 96 hrs by Cell Titer Glo assay. A digest of the protocol: (§2)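 NSCLC lines were kept in RPMI/L-glutamine with penicillin, streptomycin and 5% FBS (37 °C, 5% CO2) and seeded in 384-well plates overnight. DMSO-dissolved compounds were added (final DMSO 0.5%) and incubated 96 h. Viability was read as CellTiter-Glo luminescence after 10 min at room temperature and normalized to untreated cell-plus-DMSO wells.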

In test [6] the test system is HCC366. In words: Cytotoxicity against human HCC366 cells assessed as cell viability up to 24 uM after 96 hrs by Cell Titer Glo assay. A digest of the protocol:
as §2

The test system of test [7] is HCC44. The test can be described thus: Cytotoxicity against human HCC44 cells assessed as cell viability up to 24 uM after 96 hrs by Cell Titer Glo assay. Summed up: as §2
The subject of test [8] is NCI-H2122. In words: Cytotoxicity against human NCI-H2122 cells assessed as cell viability after 96 hrs by Cell Titer Glo assay. To be noted: NCI-H2122, 96 h. Summed up:
as §2

As to `CNc1ccccc1-c1nc(C(=O)O)cs1`, the outcome in the test on HCC366 [1], in the test on HCC44 [2], in the test with A549 [3] and in the test with NCI-H2122 [4] was inactive.

For `Nc1ccccc1-c1nc(=O)c(O)cs1`, the result with A549 [5], in the test on HCC366 [6] and in the test with HCC44 [7] was inactive. Moreover, the IC50 in the test with NCI-H2122 [8] came to 5.4 µM.

With `CNc1ccccc1-c1nc(C(=O)OC)cs1`, the result in the test on HCC366 [1], in the test on HCC44 [2], with A549 [3] and in the test on NCI-H2122 [4] was inactive.
